Experimental data: ChEMBL document CHEMBL1157760, “Design, synthesis and anticancer activities of stilbene-coumarin hybrid compounds: Identification of novel proapoptotic agents” (Bioorg Med Chem, 2010)
One block for each compound: values may come before it. Calls of active or inactive are those of the source. No cut-off for these calls is given here.

Experiments:
[1] = system: NCI-H460; test: Antiproliferative activity against human H460 cells after 72 hrs; format: functional, cell-based; settings: NCI-H460, 72 h
In short: (§1)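 Growth inhibition: log-phase tumour cells seeded in duplicate, drug added 24 h after seeding, cells harvested 72 h after exposure and counted with a cell counter. IC50 taken as concentration giving 50% fewer cells than untreated control.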

[2] = system: A-431; test: Antiproliferative activity against human A431 cells after 72 hrs; format: functional, cell-based; settings: A-431, 72 h; in short: as §1
[3] = system: NCI-H460; test: Induction of apoptosis in human H460 cells at 0.3 to 3 uM after 72 hrs by TUNEL assay; format: functional, cell-based
In short: (§2)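 H460 cells exposed 72 h to drug. Floating plus adherent cells fixed in 4% paraformaldehyde for 60 min at room temperature, then resuspended in ice-cold PBS. Fluorescein in situ cell-death (TUNEL) kit used and cells read by flow cytometry. Result given as percent TUNEL-positive cells against untreated control.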

[4] = system: NCI-H460; test: Increase in CDKp21 protein expression in human H460 cells at 3 uM after 24 hrs by Western blot analysis; format: functional, cell-based
In short: (§3)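 After 24 h drug exposure, H460 cells rinsed twice in ice-cold PBS with 0.1 mM sodium orthovanadate and lysed in hot sample buffer. Protein quantified, separated by SDS-PAGE, transferred to nitrocellulose, probed with primary antibodies and HRP secondaries, and detected by enhanced chemiluminescence. Actin served as loading control.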

[5] = system: NCI-H460; test: Upregulation of cyclin B1 protein expression in human H460 cells at 3 uM after 24 hrs by Western blot analysis; format: functional, cell-based; in short: as §3
[6] = Antiproliferative activity against human JR8 cells after 72 hrs; format: functional, cell-based; settings: JR8, 72 h; in short: as §1
[7] = system: NCI-H460; test: Upregulation of p34CDC2 protein expression in human H460 cells at 3 uM after 24 hrs by Western blot analysis; format: functional, cell-based; in short: as §3
[8] = system: NCI-H460; test: Induction of apoptosis in human H460 cells assessed as cleavage of PARP at 1.5 uM after 24 hrs by Western blot analysis; format: functional, cell-based; in short: as §3
[9] = system: NCI-H460; test: Increase in CDKp21 protein expression in human H460 cells at 1.5 uM after 24 hrs by Western blot analysis; format: functional, cell-based; in short: as §3
[10] = system: NCI-H460; test: Induction of apoptosis in human H460 cells assessed as cleavage of caspase 3 at 1.5 uM after 24 hrs by Western blot analysis; format: functional, cell-based; in short: as §3
[11] = system: NCI-H460; test: Upregulation of cyclin B1 protein expression in human H460 cells at 1.5 uM after 24 hrs by Western blot analysis; format: functional, cell-based; in short: as §3
[12] = system: NCI-H460; test: Upregulation of p34CDC2 protein expression in human H460 cells at 1.5 uM after 24 hrs by Western blot analysis; format: functional, cell-based; in short: as §3
[13] = system: NCI-H460; test: Induction of apoptosis in human H460 cells at 0.5 to 1.5 uM after 72 hrs by TUNEL assay; format: functional, cell-based; in short: as §2
[14] = system: NCI-H460; test: Antitumor activity against human H460 cells xenograft model assessed as tumor growth inhibition at 10 to 20 mg/kg, po administered daily; format: functional; settings: dose mg/kg 10-20
[15] = system: NCI-H460; test: Induction of apoptosis in human H460 cells assessed as CDKp21-p34CDC2 complex formation at 1.5 uM after 24 hrs by immunoprecipitation assay; format: functional, cell-based
In short: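 H460 cells exposed 24 h at 1.5 µM, lysed in NET buffer (pH 7.4, 0.1% NP40, protease inhibitors) on ice then at 4 °C. Lysate cleared at 10,000g and BCA-quantified. 500 µg immunoprecipitated with anti-cdc2 antibody 2 h at 4 °C, then with protein A-sepharose overnight at 4 °C. Pellets washed, eluted and immunoblotted for p34cdc2 and p21.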

[16] = system: NCI-H460; test: Induction of apoptosis in human H460 cells at 10 to 20 uM after 72 hrs by TUNEL assay; format: functional, cell-based; in short: as §2
[17] = system: NCI-H460; test: Cell cycle arrest in human H460 cells assessed as accumulation at G2/M phase at 20 uM after 24 hrs by propidium iodide staining-based flow cytometry; format: functional
In short: (§4)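 H460 cells treated 24 h at 10 and 20 µM (resveratrol), 0.5 and 1.5 µM, or 0.3 and 3 µM, then analysed for cell cycle phase distribution (G1, S, G2/M).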

[18] = system: NCI-H460; test: Cell cycle arrest in human H460 cells assessed as accumulation at G2/M phase after 24 hrs by propidium iodide staining-based flow cytometry; format: functional; in short: as §4

SMILES: O=c1cc(/C=C/c2cc(O)cc(O)c2)c2ccc(O)cc2o1
IC50 [1]: 27 µM

SMILES: COc1cc(/C=C/c2cc(=O)oc3ccccc23)cc(OC)c1
IC50 [1]: 2.6 µM

SMILES: COc1ccc2c(/C=C/c3ccc(OCC=C(C)C)cc3)cc(=O)oc2c1
IC50 [1]: > 50 µM

SMILES: COc1ccc2c(/C=C/c3cc(OC)c(OC)c(OC)c3)cc(=O)oc2c1
IC50 [1]: > 100 µM

SMILES: COc1ccc2c(/C=C/c3cc(C)cc(C)c3)cc(=O)oc2c1
IC50 [2]: 3.5 µM | Activity [3]: Active | Activity [4]: Active | IC50 [1]: 0.29 µM | Activity [5]: Active | IC50 [6]: 3.5 µM | Activity [7]: Active

SMILES: COc1cc(/C=C/c2cc3ccc(OC)cc3oc2=O)cc(OC)c1
IC50 [1]: > 10 µM

SMILES: COc1cc(/C=C/c2cc(=O)oc3ccc(OC)cc23)cc(OC)c1
IC50 [1]: 11 µM

Second part, led by results:

IC50 [1]: 12.9 µM
SMILES: COc1cccc(/C=C/c2cc(=O)oc3cc(OC)ccc23)c1

IC50 [1]: > 50 µM
SMILES: COc1ccc2c(/C=C/c3ccc(OC)c(OC)c3OC)cc(=O)oc2c1

IC50 [2]: 3.44 µM | IC50 [1]: 0.45 µM
SMILES: COc1cc(/C=C/c2cc(=O)oc3cc(OC)ccc23)cc(OC)c1
Activity [8]: Active | Activity [9]: Active | Activity [10]: Active | IC50 [6]: 3.2 µM | Activity [11]: Active | Activity [12]: Active | Activity [13]: Active | inhibition (INH) [14]: 50% | Activity [15]: Active

IC50 [1]: 12.9 µM
SMILES: Oc1ccc(/C=C/c2cc(O)cc(O)c2)cc1 [RESVERATROL]
Activity [16]: inactive | Activity [17]: Active | Activity [18]: Dose-dependent effect
